The values below come from ChEMBL document CHEMBL1671844, “Structure guided development of potent reversibly binding penicillin binding protein inhibitors” (ACS Med Chem Lett, 2011).

For experiment [1], the target named is D-alanyl-D-alanine carboxypeptidase (Actinomadura sp. R39, UniProt P39045). Description: Inhibition of Actinomadura R39 PBP after 60 mins.
For experiment [2], the target named is D-alanyl-D-alanine carboxypeptidase (Actinomadura sp. R39) (UniProt P39045). Nature of the experiment: Inhibition of Actinomadura R39 PBP assessed as residual activity at 100 uM after 60 mins. In outline:
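Percentage residual activity of R39 measured with compound at 100 μM, in triplicate.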

Where only a bound is given, the exact number is not on record here.

Chain of D-alanyl-D-alanine carboxypeptidase (P39045 whole entry): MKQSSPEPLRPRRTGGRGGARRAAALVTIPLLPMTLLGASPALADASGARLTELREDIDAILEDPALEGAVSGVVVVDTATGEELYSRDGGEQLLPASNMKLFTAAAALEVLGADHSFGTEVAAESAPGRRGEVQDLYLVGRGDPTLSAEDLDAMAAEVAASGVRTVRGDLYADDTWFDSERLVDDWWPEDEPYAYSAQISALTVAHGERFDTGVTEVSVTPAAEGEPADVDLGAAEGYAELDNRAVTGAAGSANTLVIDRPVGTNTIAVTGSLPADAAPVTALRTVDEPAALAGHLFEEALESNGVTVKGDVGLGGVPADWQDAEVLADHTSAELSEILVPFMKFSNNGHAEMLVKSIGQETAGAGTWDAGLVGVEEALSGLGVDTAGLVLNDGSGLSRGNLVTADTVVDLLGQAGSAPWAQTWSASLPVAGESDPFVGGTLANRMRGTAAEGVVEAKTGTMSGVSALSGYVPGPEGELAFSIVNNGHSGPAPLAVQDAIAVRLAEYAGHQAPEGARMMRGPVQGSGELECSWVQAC
Chain of D-alanyl-D-alanine carboxypeptidase (Actinomadura sp. R39) (P39045 whole entry): as above

By IC50 is commonly meant the concentration that gives 50% inhibition. In turn, `C[C@@H](NC(=O)c1ccccc1NS(=O)(=O)c1ccccc1)B(O)O` came in with a half-maximal inhibitory concentration (IC50) in experiment [1] of 370 nM. The Activity in experiment [2] stood at 3%.

Regarding `C[C@@H](NC(=O)c1ccc2sccc2c1)B(O)O`, the midpoint of inhibition in experiment [1], the IC50, lay at 2200 nM. In experiment [2], the Activity stood at 8%.

Broadly, the Ki is the equilibrium dissociation constant of an inhibitor or competing ligand from its target. In experiment [1], `C[C@@H](NC(=O)c1ccccc1C(=O)c1ccc2ccccc2c1)B(O)O` yielded an IC50 of 80 nM and an inhibition constant Ki of 105 nM. Moreover, the Activity in experiment [2] was determined as 0%.

For `C[C@H](NC(=O)c1ccccc1Cc1ccccc1)B(O)O`, the concentration for half-maximal inhibition (IC50) in experiment [1] came to 7200 nM. Also, in experiment [2], the Activity stood at 16%.

`CC(C)c1ccccc1C(=O)N[C@H](C)B(O)O` had an IC50 in experiment [1] of 59000 nM. Besides, the Activity in experiment [2] was 36%.

With `C[C@@H](NC(=O)c1c(F)cccc1F)B(O)O`, the half-inhibitory concentration (IC50) in experiment [1] worked out at 500 nM. In addition, in experiment [2], the Activity turned out to be 0%.

Consider `C[C@@H](NC(=O)c1ccc2ccccc2c1)B(O)O`, for which the IC50 in experiment [1] was 14000 nM. Also, the Activity in experiment [2] was determined as 19%.

As to `C[C@@H](NC(=O)c1ccccc1Cc1ccccc1)B(O)O`, in experiment [1], the half-maximal inhibitory concentration (IC50) turned out to be 1800 nM. In experiment [2], the Activity was determined as 5%.

Turning to `C[C@@H](NC(=O)c1ccccc1C(c1ccccc1)c1ccccc1)B(O)O`, in experiment [1], the half-inhibitory concentration (IC50) is under 80 nM and affinity was put at a Ki of 63 nM. Also, the Activity in experiment [2] turned out to be 1%.

Regarding `C[C@@H](NC(=O)c1c(F)cccc1-c1ccccc1)B(O)O`, 270 nM corresponded to half-maximal inhibition in experiment [1] (IC50). Moreover, the Activity in experiment [2] worked out at 0%.

Take `C[C@@H](NC(=O)c1c(Cl)cccc1Cl)B(O)O`: the IC50 in experiment [1] was found to be 4200 nM. In addition, in experiment [2], the Activity turned out to be 3%.

For `C[C@@H](NC(=O)c1ccccc1-c1ccccc1)B(O)O`, the half-inhibitory concentration (IC50) in experiment [1] is 1310 nM. Also, the Activity in experiment [2] was found to be 5%.

On to `C[C@H](NC(=O)c1c(F)cccc1F)B(O)O`, for which, in experiment [1], the IC50 was 3300 nM. In experiment [2], the Activity is 3%.
